According to paper PMC9884087 (Journal of Medicinal Chemistry, 2023):

How the values were obtained:
TcCYP51 = TcCYP51 (Trypanosoma cruzi, UniProt Q7Z1V1); test: Fluorescence-based Trypanosoma cruzi CYP51 inhibition assay; format: biochemical; conditions: concentrations up to and including 100 μM
[1] = tested on: T. cruzi strain (CL Brener); test: In vivo efficacy, bioluminescent acute T. cruzi infection in BALB/c mice; parameters: species or system Trypanosoma cruzi; conditions: 50 mg/kg BID p.o. 5 days
In short: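 Female BALB/c mice, 7–8 weeks old, housed specific-pathogen-free, infected i.p. with 1 × 10³ CL Brener trypomastigotes from SCID mouse blood. The parasites constitutively express the red-shifted luciferase PpyRE9h. From day 14 post-infection (acute peak), mice (n = 3) received test compound orally at 50 mg/kg twice daily for 5 days. Parasite burden was tracked by in vivo bioluminescence imaging against untreated controls through day 18, with animals observed for adverse effects.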

Mouse cassette dosing PK = format: in vivo; conditions: male, ICR, plasma, iv, 0.1 mg/kg
[2] = Mouse preliminary tolerability study; format: in vivo
In short: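 Dosing was oral, twice daily, for 5 days. Recorded: mortality, clinical observations (e.g. temperature to touch, posture, gait, activity), body weight and weight gain, food consumption, and gross pathology.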

[3] = Mouse pharmacokinetic study; format: in vivo; conditions: for clearance: female, Balb/c, mouse, plasma, iv
In short: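 Female Balb/c mice received test compound i.v. plus p.o., either 1 and 50 mg/kg or 2 and 12.5 mg/kg (n = 3 mice per route). Some arms were pretreated with 1-aminobenzotriazole (50 mg/kg p.o., 2 h before dosing) as a cytochrome P450 inhibitor; others had none. Blood concentration–time profiles were obtained.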

[4] = tested on: panel of 35 known-liability targets including GPCRs and ion channels; test: Known-liability off-target panel; conditions: 300 kinases at 1 μM and 35 known-liability targets at 10 μM
[5] = single p.o. dose 50 mg/kg, no ABT, 50 mg/kg

TcCYP51, sequence (Q7Z1V1 whole entry): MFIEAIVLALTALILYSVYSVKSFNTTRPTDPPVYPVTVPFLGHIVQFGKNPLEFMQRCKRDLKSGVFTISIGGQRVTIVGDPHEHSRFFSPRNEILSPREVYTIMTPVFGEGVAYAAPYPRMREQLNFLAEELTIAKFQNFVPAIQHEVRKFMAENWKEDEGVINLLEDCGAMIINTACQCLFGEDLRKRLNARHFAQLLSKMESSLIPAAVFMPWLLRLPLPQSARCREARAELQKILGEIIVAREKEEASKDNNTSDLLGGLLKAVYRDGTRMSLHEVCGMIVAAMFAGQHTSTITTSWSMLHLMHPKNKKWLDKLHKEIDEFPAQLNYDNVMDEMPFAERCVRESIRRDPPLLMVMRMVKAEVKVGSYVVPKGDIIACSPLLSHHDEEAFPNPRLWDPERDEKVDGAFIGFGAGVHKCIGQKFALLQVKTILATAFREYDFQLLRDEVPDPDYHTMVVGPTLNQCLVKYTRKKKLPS

| TcCYP51 inhibitory activity (TcCYP51) | Structure (SMILES) | adverse effects during treatment of infected mice [1] | clearance (Mouse cassette dosing PK) | no-observed-adverse-effect-level (NOAEL) ([2]; BID p.o. 5 days, female mice) | multiday tolerability observations ([2]; female Balb/c mice, 10, 50, 100 mg/kg/dose BID p.o. up to 5 days, 1 animal/group) | clearance ([3]; 2 mg/kg) | tolerability (single p.o. dose) ([3]; single dose 12.5 mg/kg p.o. with ABT 50 mg/kg p.o. 2 h prior) | tolerability (single p.o. dose) ([3]; single dose 12.5 mg/kg p.o. with ABT 50 mg/kg p.o. 2 h prior, listed as 85 + ABT) | tolerability (single p.o. dose) [3, 5] | off-target activity [4] | tolerability (5 days BID p.o.) ([2]; healthy mice, 10, 50, 100 mg/kg BID p.o., 5 days) | clearance ([3]; 1 mg/kg) |
| --- | --- | --- | --- | --- | --- | --- | --- | --- | --- | --- | --- | --- |
| no inhibitory activity | Fc1ccc(C2CCN(c3nc(-c4ccccn4)nc4ccccc34)C2)cc1 (stereo not shown) [Compound 83, 4-[3-(4-Fluorophenyl)pyrrolidin-1-yl]-2-(pyridin-2-yl)quinazoline] | – | – | – | – | – | – | – | – | – | – | – |
| – | c1ccc(-c2nc(N3CCC(c4ccccn4)C3)c3ccccc3n2)nc1 (stereo not shown) [Compound 85, 2-(pyridin-2-yl)-4-(3-(pyridin-2-yl)pyrrolidin-1-yl)quinazoline] | no adverse effects were observed | 38.5 mL/min/kg | 100 mg/kg/dose (BID) | well tolerated | 4.9 mL/min/kg | adverse tolerability events were observed after the single dose | poor | no adverse issues were noted | – | – | – |
| – | CC(C)(Nc1nc(-c2ccccn2)nc2ccccc12)c1ccccn1 [Compound 54, 2-(Pyridin-2-yl)-N-(2-(pyridin-2-yl)propan-2-yl)quinazolin-4-amine] | – | – | – | – | – | – | – | No adverse reactions or compound-related side effects were observed | no known off-target activity with the exception of 5HT-1A antagonism | poor | 12.4 mL/min/kg |
